# Measurements: PubChem BioAssay
# Active and inactive are the calls of the source.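 How the source made its calls, unless noted: active means mean duplicate activation above the buffer control mean plus 5 SD of those controls; inactive means the rest.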
# Key:
# [1] = thallium flux activation in parental CHO cells, counter-screen for KCNQ1 potentiator project (AID 493006;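 active means duplicate-averaged activation above buffer control mean plus 5 SD of those controls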); details: parental CHO-K1 cells, FluxOR thallium flux, at 10 µM; stronger effect = higher value
# Method in brief: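 Test system: parental CHO-K1 cells, FluxOR dye-loaded / Probe or stimulus: potassium plus thallium depolarizing stimulus, 5x stock 12.5 mM K2SO4, Tl2SO4 / Timing: overnight 37 °C plating, 90 min dye, 20 min dark compound / Measured by: kinetic thallium-flux fluorescence / Read-out: max-minus-min fluorescence over baseline, percent of buffer-to-R-L3 span / Benchmarks: buffer and R-L3 controls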
# [2] = biological target: Potassium voltage-gated channel subfamily KQT member 1 (Homo sapiens) (UniProt P51787); assay: KCNQ1 potassium channel potentiators, confirmation, FluxOR thallium flux, CHO cells, duplicates (AID 493007;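 active means potentiation averaged over duplicate wells exceeding buffer-only control mean by more than 3 SD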;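 on outcome: cells depolarized by a potassium plus thallium sulfate stimulus after compound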;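 on potentiation: 0% = buffer-only wells and 100% = R-L3 activator control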); details: KCNQ1 cell line, FluxOR thallium flux fluorescence, at 10 µM; stronger effect = higher value, % of reference activator effect, buffer zero
# Chain of Potassium voltage-gated channel subfamily KQT member 1 (Homo sapiens) (P51787 whole entry, looked up): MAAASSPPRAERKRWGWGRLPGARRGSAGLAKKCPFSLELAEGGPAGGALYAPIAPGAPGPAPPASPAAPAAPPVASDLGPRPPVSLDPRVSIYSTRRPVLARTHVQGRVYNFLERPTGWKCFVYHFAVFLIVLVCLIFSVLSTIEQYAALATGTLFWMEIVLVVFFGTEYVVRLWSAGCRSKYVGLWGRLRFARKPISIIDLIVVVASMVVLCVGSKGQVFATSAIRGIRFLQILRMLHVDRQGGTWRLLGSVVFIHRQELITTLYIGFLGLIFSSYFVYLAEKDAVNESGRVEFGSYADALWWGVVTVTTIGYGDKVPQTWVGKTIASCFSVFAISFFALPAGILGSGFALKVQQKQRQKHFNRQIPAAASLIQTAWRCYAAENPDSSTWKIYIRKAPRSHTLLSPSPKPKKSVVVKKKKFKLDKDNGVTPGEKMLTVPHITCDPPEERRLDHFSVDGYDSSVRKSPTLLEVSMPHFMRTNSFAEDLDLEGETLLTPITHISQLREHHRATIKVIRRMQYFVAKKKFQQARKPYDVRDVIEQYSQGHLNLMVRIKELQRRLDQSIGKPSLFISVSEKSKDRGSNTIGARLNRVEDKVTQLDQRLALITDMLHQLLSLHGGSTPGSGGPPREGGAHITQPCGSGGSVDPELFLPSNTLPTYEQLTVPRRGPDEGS
# Method in brief: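 Assay system: CHO cells carrying KCNQ1 | Controls: Buffer and R-L3 controls | Schedule: FluxOR dye loading 90 min, compound exposure 20 min, room temperature | Read-out: Baseline-normalized fluorescence change, percent of buffer-to-R-L3 range | Replicates: Each compound tested in duplicate | Technique: Kinetic thallium influx fluorescence with FluxOR dye, 10 s baseline, 110 s post-stimulus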
# [3] = biological target: Potassium voltage-gated channel subfamily KQT member 2 (Rattus norvegicus) (UniProt O88943); assay: rat KCNQ2 channel potentiation, selectivity assay for KCNQ1 potentiator project, KCNQ2-CHO-K1 cells (AID 493009;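 active means mean duplicate potentiation above the buffer control mean plus 5 SD of buffer wells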;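 further: assay conditions were tuned for KCNQ1 rather than KCNQ2 modulators; signal is max minus min fluorescence divided by baseline after thallium stimulus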); details: FluxOR thallium flux fluorescence, at 10 µM; stronger effect = higher value, scaled: buffer 0, activator control 100
# Chain of Potassium voltage-gated channel subfamily KQT member 2 (Rattus norvegicus) (O88943 whole entry, looked up): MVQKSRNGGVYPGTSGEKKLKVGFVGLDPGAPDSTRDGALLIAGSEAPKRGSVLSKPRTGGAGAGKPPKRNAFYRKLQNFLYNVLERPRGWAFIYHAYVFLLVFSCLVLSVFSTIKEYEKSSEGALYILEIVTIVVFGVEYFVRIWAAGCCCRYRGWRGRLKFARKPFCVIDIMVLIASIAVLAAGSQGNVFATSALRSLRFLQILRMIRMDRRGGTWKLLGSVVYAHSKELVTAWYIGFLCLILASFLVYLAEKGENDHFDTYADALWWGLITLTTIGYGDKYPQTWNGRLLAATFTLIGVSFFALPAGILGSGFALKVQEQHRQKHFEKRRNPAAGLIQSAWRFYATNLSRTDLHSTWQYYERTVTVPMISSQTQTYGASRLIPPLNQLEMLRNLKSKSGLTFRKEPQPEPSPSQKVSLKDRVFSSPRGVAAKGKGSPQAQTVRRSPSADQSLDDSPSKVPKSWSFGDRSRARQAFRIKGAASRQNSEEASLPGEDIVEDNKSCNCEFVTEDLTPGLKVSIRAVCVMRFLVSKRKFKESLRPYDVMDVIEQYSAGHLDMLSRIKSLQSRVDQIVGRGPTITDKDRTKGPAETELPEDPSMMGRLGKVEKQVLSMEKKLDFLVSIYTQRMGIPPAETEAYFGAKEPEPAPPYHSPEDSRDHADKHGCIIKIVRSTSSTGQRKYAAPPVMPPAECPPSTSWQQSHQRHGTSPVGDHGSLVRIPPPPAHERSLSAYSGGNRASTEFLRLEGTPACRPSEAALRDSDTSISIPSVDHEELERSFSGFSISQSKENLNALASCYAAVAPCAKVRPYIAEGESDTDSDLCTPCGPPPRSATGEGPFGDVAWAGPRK
# [4] = biological target: Potassium voltage-gated channel subfamily KQT member 1 (Homo sapiens) (UniProt P51787); assay: KCNQ1 channel current potentiators, confirmation, orthogonal assay for KCNQ1 potentiator project, IonWorks patch clamp, KCNQ1-CHO cells (AID 493184;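 active means current rise at least 3 SD above the untreated control mean in each of two repeat wells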); details: automated patch clamp current, at 10 µM; stronger effect = higher value
# Method in brief: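 Material: KCNQ1-expressing CHO cells; doses: 10 µM final, single point; probe or stimulus: voltage step from -90 mV holding to +40 mV, 2,000 ms; signal: automated voltage clamp, amphotericin B perforated patch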
# [5] = biological target: Potassium voltage-gated channel subfamily E member 1 (Homo sapiens) + Potassium voltage-gated channel subfamily KQT member 1 (Homo sapiens) (UniProt P15382+P51787); assay: KCNQ1/KCNE1 complex potentiators, confirmation, selectivity assay for KCNQ1 potentiator project, thallium flux, CHO-K1 KCNQ1/E1 cells (AID 493186); details: FluxOR thallium flux, at 10 µM; stronger effect = higher value
# Chain of Potassium voltage-gated channel subfamily E member 1 (Homo sapiens) + Potassium voltage-gated channel subfamily KQT member 1 (Homo sapiens) (P51787 whole entry, looked up): as the sequence (P51787 whole entry, looked up) above
# Method in brief: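 Test system: CHO-K1 cells with KCNQ1/E1. Times: 90-min dye loading then 20-min compound exposure, both at room temperature. Measured by: kinetic FluxOR thallium-flux fluorescence, 10 s baseline plus 110 s after stimulus. Repeats: duplicate wells per compound.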
Compound,outcome [1],potentiation [2],outcome [3],outcome [4],outcome [5],outcome [2],potentiation [3]
CCCOc1ccc(C(=O)NNC(=S)NC(=O)c2cc(-c3ccccc3)nc3ccccc23)cc1,inactive,23.5% (active),inactive,inactive,inactive,,
S=c1nc[nH]c2c1sc1nc(N3CCOCC3)c3c(c12)CCCC3,inactive,105% (active),inactive,inactive,inactive,,
Cn1cccc1C(=O)NNC(=O)COc1ccccc1F,inactive,,inactive,inactive,inactive,inactive,
O=C(CCN1Cc2ccccc2C1)c1ccc2c(c1)OCCO2,inactive,45.5% (active),inactive,inactive,inactive,,
COc1cccc(NC(=S)NC(=O)c2c(Cl)c(C)nn2C)c1,inactive,,inactive,inactive,inactive,inactive,
CCN(CC)S(=O)(=O)c1ccc(NC(=O)c2cccnc2Cl)c(NC(=O)c2cccnc2Cl)c1,inactive,43% (active),,inactive,inactive,,242% (active)
O=[N+]([O-])c1ccc(S(=O)(=O)CC(CN2CCCCC2)N2CCCCC2)cc1 (stereo not given),inactive,,inactive,inactive,inactive,inactive,
Cc1[nH]nc(SCC(=O)N2CCCCC2)c1[N+](=O)[O-],inactive,,inactive,inactive,inactive,inactive,
CCN(Cc1ccccc1)C1CCN(Cc2ccccc2)CC1,inactive,,inactive,inactive,inactive,inactive,
S=C(NN=C1CCCCCC1)Nc1ccc(Cl)cc1,inactive,,inactive,inactive,inactive,inactive,
CC12CCC(C/C1=N\N=C1\NC(=O)/C(=C\c3cccc(Br)c3)S1)C2(C)C (stereo not given),inactive,51% (active),,inactive,inactive,,154% (active)
COC(=O)N/N=C/c1cc(C)n(-c2ccc(Br)cc2)c1C,inactive,,inactive,inactive,inactive,inactive,
Cn1cnc([N+](=O)[O-])c1S(=O)(=O)c1cccc(Cl)c1,inactive,,inactive,inactive,inactive,inactive,
Clc1ccc(Nc2ccc(Cl)nn2)cc1,inactive,,,inactive,inactive,inactive,147% (active)
S=c1[nH]nc(COc2ccccc2)n1/N=C/c1ccc(Cl)cc1Cl,inactive,,inactive,inactive,inactive,inactive,
CCCn1c(SCC(=O)Nc2ccccc2C(=O)OC)nc2c1c(=O)n(C)c(=O)n2C,inactive,120% (active),inactive,inactive,inactive,,
COc1ccccc1NC(=O)CC1C(=O)NCCN1C(=O)Nc1ccc(Cl)c(Cl)c1 (stereo not given),inactive,37.5% (active),,inactive,inactive,,157% (active)
CCc1ccc(NC(=O)/C(C#N)=C/c2ccncc2)cc1,inactive,,inactive,inactive,inactive,inactive,
OCCN1CCN(c2nc(-c3ccccc3)nc3c2oc2ccccc23)CC1,inactive,,inactive,inactive,inactive,inactive,
CCOC(=O)Cc1csc(NC(=S)NC(=O)c2ccc(Cl)cc2)n1,inactive,,inactive,inactive,inactive,inactive,

Compound,outcome [1],potentiation [2],outcome [3],outcome [4],outcome [5],outcome [2],potentiation [3]
C/C(=N\NC(=S)NCCc1ccccc1)c1cccs1,inactive,,inactive,inactive,inactive,inactive,
Cn1c(SCC(=O)NC2CC2)nnc1-c1cccs1,inactive,,inactive,inactive,inactive,inactive,
Cc1c(-c2nc(-c3ccncc3)no2)cccc1[N+](=O)[O-],inactive,20% (active),inactive,inactive,inactive,,
Cc1ccc(NC(=S)c2nc3ccccc3s2)cc1,inactive,32% (active),inactive,inactive,inactive,,
O=c1c2ccccc2[nH]c(=S)n1C1CCCCC1,inactive,,inactive,inactive,inactive,inactive,
CCCCS(=O)(=O)/C=C\C=C/S(=O)(=O)CCCC,inactive,,inactive,inactive,inactive,inactive,
Cc1cc(C(=O)NCc2ccc(S(N)(=O)=O)cc2)ccc1[N+](=O)[O-],inactive,,inactive,inactive,inactive,inactive,
CCOc1ccc(OCCCN(C)C)cc1,inactive,,inactive,inactive,inactive,inactive,
Fc1ccc(/C=N/n2c(-c3cccs3)n[nH]c2=S)cc1,inactive,,inactive,inactive,inactive,inactive,
CCOC(=O)c1c(N)sc(N)c1C(=O)OCC,inactive,,,inactive,inactive,inactive,170% (active)
CCOC(=O)c1c(C)nc2sc3c(=O)n(-c4ccc(OC)cc4)cnc3c2c1-c1ccc(OC)cc1,inactive,,inactive,inactive,inactive,inactive,
Cc1ccc(C(=O)NC(=S)N2CCN(c3ccccc3F)CC2)cc1,inactive,,inactive,inactive,inactive,inactive,
O=C(CSc1ccccn1)N1CCN(S(=O)(=O)c2ccc(Cl)cc2)CC1,inactive,,inactive,inactive,inactive,inactive,
O=C(O)c1cc2cc(F)ccc2[nH]1,inactive,,inactive,inactive,inactive,inactive,
C#CCNc1cc(-c2ccccc2)nc2ncnn12,inactive,,inactive,inactive,inactive,inactive,
COc1cc(OC)cc(C(=O)N2CC(=O)Nc3ccccc32)c1,inactive,,inactive,inactive,inactive,inactive,
S=c1[nH]nc(-c2ccco2)n1/N=C/c1ccc(Br)s1,inactive,,inactive,inactive,inactive,inactive,
O=C(NNc1ncc(C(F)(F)F)cc1Cl)c1ccc(Cl)c(Cl)c1,inactive,,,inactive,inactive,inactive,198% (active)
O=C(N1CCCCC1)N1CCN(C(=O)N2CCCCC2)CC1,inactive,19% (active),inactive,inactive,inactive,,
CN1CCN(Cc2ccc(Sc3ccc(Cl)cc3)c([N+](=O)[O-])c2)CC1,inactive,17.5% (active),inactive,inactive,inactive,,

Compound,outcome [1],potentiation [2],outcome [3],outcome [4],outcome [5],outcome [2],potentiation [3]
Cc1ccc(C)c(NC(=S)c2nc3ccccc3s2)c1,inactive,104% (active),,inactive,inactive,,143% (active)
O=C(CSc1nnc(NC(=O)C2CCC2)s1)Nc1ccc(N2CCOCC2)cc1,inactive,,inactive,inactive,inactive,inactive,
CSc1ncc(C(=O)Nc2ccccc2Cl)c(C)n1,inactive,,inactive,inactive,inactive,inactive,
CCOC(=O)c1sc(NC(=S)NC(=O)c2ccccc2)nc1C,inactive,,inactive,inactive,inactive,inactive,
COc1ccccc1N1CCN(C(=O)C2CCN(C(=O)c3cccc(Cl)c3)CC2)CC1,inactive,,inactive,inactive,inactive,inactive,
Cc1nnnn1/C(=C\c1ccccc1)C(=O)OCC(=O)Nc1ccc(Cl)cc1F,inactive,,inactive,inactive,inactive,inactive,
COC(=O)c1sc(NC(=S)NC(=O)c2cccc(C)c2)nc1C,inactive,,inactive,inactive,inactive,inactive,
CS(=O)(=O)c1ccc(C(=O)OCc2nnc(-c3ccccc3)o2)cc1[N+](=O)[O-],inactive,,inactive,inactive,inactive,inactive,
O=C(CN(CCO)c1ccccc1)Nc1cccc(S(=O)(=O)N2CCCC2)c1,inactive,22.5% (active),inactive,inactive,inactive,,
O=C(NC(=S)Nc1ccc(Cl)cn1)c1cccs1,inactive,,inactive,inactive,inactive,inactive,
CC(=O)C[C@H]1c2cc(C(F)(F)F)ccc2S(=O)(=O)N1C1CCCCC1,inactive,74% (active),inactive,inactive,inactive,,
S=c1[nH]nc(-c2cccs2)n1/N=C/c1cn(-c2ccccc2)nc1-c1ccccc1,inactive,22% (active),inactive,inactive,inactive,,
O=C(NC(=S)Nc1ccccc1N1CCOCC1)c1ccc(-c2cc(Cl)ccc2Cl)o1,inactive,,inactive,inactive,inactive,inactive,
CCc1cc(C(=O)N2CCN(c3ccccn3)CC2)sc1C,inactive,,inactive,inactive,inactive,inactive,
Cc1ccc(C(=O)NC(=S)NNC(=O)COc2ccc([N+](=O)[O-])cc2)cc1,inactive,19.5% (active),inactive,inactive,inactive,,
CCCCOc1cccc(C(=O)NC(=S)Nc2cccnc2)c1,inactive,,,inactive,inactive,inactive,143% (active)
COC(=O)c1sccc1NC(=O)CSc1ccccc1NS(=O)(=O)c1cc(Cl)ccc1Cl,inactive,,inactive,inactive,inactive,inactive,
Cc1ccsc1/C=N/Nc1nc2ccccc2s1,inactive,,inactive,inactive,inactive,inactive,
CC(C)CC(=O)Nc1nnc(SCC(=O)NCc2ccco2)s1,inactive,,inactive,inactive,inactive,inactive,
CCCOc1ccccc1NS(=O)(=O)c1ccc2[nH]c(=O)[nH]c2c1,inactive,,inactive,inactive,inactive,inactive,
